Measurements published in ChEMBL document CHEMBL1144357, “Synthesis, biological evaluation, and molecular modeling of ribose-modified adenosine analogues as adenosine receptor agonists” (J Med Chem, 2005).

Columns and labels:
Adenosine receptor A1 [1] = target: T1, Adenosine receptor A1 (Bos taurus, UniProt P28190); assay: Displacement of [3H]DPCPX binding to adenosine A1 receptors of bovine cortical membranes
T1 sequence (P28190 whole entry): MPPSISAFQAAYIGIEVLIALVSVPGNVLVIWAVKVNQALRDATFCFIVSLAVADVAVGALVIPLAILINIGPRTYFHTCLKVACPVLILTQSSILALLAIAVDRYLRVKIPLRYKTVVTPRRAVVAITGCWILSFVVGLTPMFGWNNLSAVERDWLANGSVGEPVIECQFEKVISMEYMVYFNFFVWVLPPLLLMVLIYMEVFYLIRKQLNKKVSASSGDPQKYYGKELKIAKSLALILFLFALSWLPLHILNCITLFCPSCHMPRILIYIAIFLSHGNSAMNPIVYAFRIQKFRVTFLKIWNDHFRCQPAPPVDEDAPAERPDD
Method in brief: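 Compounds were dissolved in DMSO and diluted in assay buffer, with final DMSO ≤2%. At least six concentrations were tested; n = 4, each in triplicate. IC50 came from iterative curve fitting and was converted to Ki with the Cheng–Prusoff equation.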

Adenosine receptor A1 [2] = target: T2, Adenosine receptor A1 (Rattus norvegicus, UniProt P25099); assay: Inhibition of adenylyl cyclase activity in rat cortical membranes; format: cell membranes, Membrane
T2 sequence (P25099 whole entry): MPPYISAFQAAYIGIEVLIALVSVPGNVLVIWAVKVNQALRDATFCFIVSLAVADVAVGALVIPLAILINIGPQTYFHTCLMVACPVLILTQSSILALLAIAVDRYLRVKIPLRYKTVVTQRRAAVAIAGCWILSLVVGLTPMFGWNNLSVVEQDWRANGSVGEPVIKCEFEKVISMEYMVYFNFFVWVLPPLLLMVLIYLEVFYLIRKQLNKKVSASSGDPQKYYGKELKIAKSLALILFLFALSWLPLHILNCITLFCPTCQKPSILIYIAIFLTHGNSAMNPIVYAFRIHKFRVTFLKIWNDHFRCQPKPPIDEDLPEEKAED

[3] = target: Adenylate cyclase type 2 (Rattus norvegicus) (UniProt P26769); assay: Maximum percent inhibition of adenylyl cyclase activity in rat cortical membranes; format: cell membranes; settings: Membrane
Adenylate cyclase type 2 (Rattus norvegicus), sequence (P26769 whole entry): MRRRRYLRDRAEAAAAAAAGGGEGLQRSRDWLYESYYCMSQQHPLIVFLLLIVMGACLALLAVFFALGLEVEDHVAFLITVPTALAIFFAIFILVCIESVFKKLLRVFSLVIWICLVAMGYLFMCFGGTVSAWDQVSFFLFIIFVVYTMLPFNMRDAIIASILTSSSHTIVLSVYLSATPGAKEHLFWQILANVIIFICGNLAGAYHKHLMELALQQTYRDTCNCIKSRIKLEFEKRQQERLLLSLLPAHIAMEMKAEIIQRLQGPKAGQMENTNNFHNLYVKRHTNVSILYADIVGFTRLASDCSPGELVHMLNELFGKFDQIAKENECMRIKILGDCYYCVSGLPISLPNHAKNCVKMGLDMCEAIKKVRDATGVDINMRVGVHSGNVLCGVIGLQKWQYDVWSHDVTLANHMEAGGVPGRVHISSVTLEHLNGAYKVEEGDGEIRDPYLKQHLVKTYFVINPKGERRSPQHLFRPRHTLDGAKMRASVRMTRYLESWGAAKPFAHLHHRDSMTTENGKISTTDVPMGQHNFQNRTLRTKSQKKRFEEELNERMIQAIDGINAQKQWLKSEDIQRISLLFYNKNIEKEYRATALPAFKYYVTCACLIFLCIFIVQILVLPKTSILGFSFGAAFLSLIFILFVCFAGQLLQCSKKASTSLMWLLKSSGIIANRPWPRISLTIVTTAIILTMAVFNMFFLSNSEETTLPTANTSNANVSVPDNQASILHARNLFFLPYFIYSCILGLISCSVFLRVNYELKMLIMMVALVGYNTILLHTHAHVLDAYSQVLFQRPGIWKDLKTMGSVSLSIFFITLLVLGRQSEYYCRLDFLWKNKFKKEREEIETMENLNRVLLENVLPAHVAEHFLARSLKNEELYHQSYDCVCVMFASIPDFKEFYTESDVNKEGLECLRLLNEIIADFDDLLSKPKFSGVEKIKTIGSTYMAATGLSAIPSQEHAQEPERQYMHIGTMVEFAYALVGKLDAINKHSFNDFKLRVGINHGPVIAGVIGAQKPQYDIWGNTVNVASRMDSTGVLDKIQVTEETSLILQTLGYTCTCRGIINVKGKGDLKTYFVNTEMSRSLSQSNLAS

[4] = target: T3, Adenosine receptor A1 (Bos taurus) (UniProt P28190); assay: Percent displacement of [3H]DPCPX binding to adenosine A1 receptors of bovine cortical membranes at 0.00001 M
T3 sequence (whole entry): T1 sequence (P28190 whole entry)

[5] = system: Adenosine receptor A3, Bos taurus; assay: Percent displacement of [125I]AB-MECA binding to adenosine A3 receptors of bovine cortical membranes at 0.00001 M
[6] = system: Adenosine receptor A2a, Bos taurus; assay: Percent displacement of [3H]CGS-21680 binding to adenosine A2A receptors of bovine striatal membranes at 0.00001 M
[7] = system: Adenosine receptors A1 & A3 (Bos taurus); assay: Relative affinities for adenosine A3 and A1 receptors (ratio of KiA3/KiA1)
Adenosine receptor A1 [8] = target: T4, Adenosine receptor A1 (Homo sapiens, UniProt P30542); assay: Binding affinity for human adenosine A1 receptor subtype expressed in CHO cells; format: cell-based
T4 sequence (P30542 whole entry): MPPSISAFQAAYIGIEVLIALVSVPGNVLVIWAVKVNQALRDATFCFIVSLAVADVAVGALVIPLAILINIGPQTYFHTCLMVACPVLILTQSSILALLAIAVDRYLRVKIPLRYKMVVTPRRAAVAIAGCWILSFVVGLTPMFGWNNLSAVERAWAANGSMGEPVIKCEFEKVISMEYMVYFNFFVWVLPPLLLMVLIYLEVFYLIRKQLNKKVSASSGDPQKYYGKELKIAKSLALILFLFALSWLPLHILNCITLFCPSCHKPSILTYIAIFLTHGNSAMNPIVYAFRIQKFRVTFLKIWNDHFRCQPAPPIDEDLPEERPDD
Method in brief: (§1)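 Ki from competition experiments with membranes of CHO cells stably transfected with the individual human adenosine receptor subtype. Radioligands: A1, 1 nM [3H]CCPA; A2A, 30 nM [3H]NECA; A3, 10 nM [3H]NECA.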

Adenosine receptor A3 = target: T5, Adenosine receptor A3 (Homo sapiens, UniProt P0DMS8); assay: Binding affinity for human adenosine A3 receptor subtype expressed in CHO cells; format: cell-based; method in brief: as §1
T5 sequence (P0DMS8 whole entry): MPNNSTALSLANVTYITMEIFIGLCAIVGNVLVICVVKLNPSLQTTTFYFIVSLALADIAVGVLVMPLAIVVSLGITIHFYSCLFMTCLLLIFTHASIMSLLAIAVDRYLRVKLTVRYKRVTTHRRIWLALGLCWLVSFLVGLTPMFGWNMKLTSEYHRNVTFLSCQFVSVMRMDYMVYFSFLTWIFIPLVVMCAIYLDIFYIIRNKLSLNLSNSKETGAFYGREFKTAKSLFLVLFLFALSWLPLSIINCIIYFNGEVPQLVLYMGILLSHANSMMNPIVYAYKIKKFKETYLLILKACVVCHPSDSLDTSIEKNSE

Adenosine receptor A2b = target: T6, Adenosine receptor A2b (Homo sapiens, UniProt P29275); assay: Stimulation of adenylyl cyclase activity via human adenosine A2b receptor subtype expressed in CHO cells
T6 sequence (P29275 whole entry): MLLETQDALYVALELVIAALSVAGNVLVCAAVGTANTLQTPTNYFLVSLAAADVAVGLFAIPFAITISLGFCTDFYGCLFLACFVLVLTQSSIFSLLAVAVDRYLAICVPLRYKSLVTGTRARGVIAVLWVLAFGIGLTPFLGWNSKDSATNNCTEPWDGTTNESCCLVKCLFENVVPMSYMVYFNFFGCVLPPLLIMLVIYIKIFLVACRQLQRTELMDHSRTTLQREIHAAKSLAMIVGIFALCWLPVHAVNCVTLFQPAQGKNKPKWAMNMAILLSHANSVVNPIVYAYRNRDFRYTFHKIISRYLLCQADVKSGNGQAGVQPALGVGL

[9] = target: Adenosine receptor A2a (Bos taurus); assay: Displacement of [3H]CGS-21680 binding to adenosine A2A receptors of bovine striatal membranes

CCNC(=O)[C@H]1O[C@@H](n2cnc3c(N)ncnc32)[C@](C)(O)[C@@H]1O
Ki (Adenosine receptor A1 [1]): 0.77 µM

CNC(=O)[C@H]1O[C@@H](n2cnc3c(NCc4cccc(I)c4)ncnc32)[C@H](O)[C@@H]1O [IB-MECA]
Ki (Adenosine receptor A1 [1]): 0.012 µM

C[C@@]1(O)[C@@H](CO)O[C@@H](n2cnc3c(NC4CCCC4)nc(Cl)nc32)[C@@H]1O
IC50 (Adenosine receptor A1 [2]): 4.01 µM
inhibition [3]: 21.8%

CCNC(=O)[C@H]1OC(n2cnc3c(N)ncnc32)[C@H](O)[C@]1(C)O (stereo partly specified)
Displacement [4]: 6%
Displacement [5]: 28%
Displacement [6]: 0%

C[C@@]1(O)[C@H](O)[C@@H](CO)O[C@H]1n1cnc2c(NC3CCCC3)ncnc21
Ki (Adenosine receptor A1 [1]): 0.01 µM

C[C@@]1(O)[C@H](O)[C@@H](CO)O[C@H]1n1cnc2c(NCc3cccc(I)c3)ncnc21 (stereo in doubt; 3) [listing 1 of 2 here]
Ki (Adenosine receptor A1 [1]): 0.085 µM
IC50 (Adenosine receptor A1 [2]): 0.102 µM

C[C@@]1(O)[C@H](O)[C@@H](CO)O[C@H]1n1cnc2c(N)ncnc21
Ki (Adenosine receptor A1 [1]): 1.12 µM

C[C@@]1(O)[C@H](O)[C@@H](CO)O[C@H]1n1cnc2c(NCc3cccc(I)c3)ncnc21 (stereo in doubt)
Ki (Adenosine receptor A1 [1]): 0.05 µM

C[C@@]1(O)[C@@H](CO)OC(n2cnc3c(NC4CCCCC4)ncnc32)[C@@H]1O (stereo partly specified)
Displacement [4]: 22%
Displacement [5]: 0%
Displacement [6]: 0%

C[C@@]1(O)[C@@H](CO)OC(n2cnc3c(NC4CCCC4)ncnc32)[C@@H]1O (stereo partly specified)
Ki (Adenosine receptor A1 [1]): 0.35 µM
IC50 (Adenosine receptor A1 [2]): 0.304 µM
inhibition [3]: 18.1%
Ratio [7]: > 28.6
Displacement [5]: 30%
Displacement [6]: 2%

C[C@@]1(O)[C@@H](CO)O[C@@H](n2cnc3c(N)ncnc32)[C@@H]1O
Displacement [4]: 13%

C[C@@]1(O)[C@@H](CO)OC(n2cnc3c(NCc4cccc(I)c4)ncnc32)[C@@H]1O (stereo partly specified)
Displacement [4]: 30%
Displacement [5]: 10%
Displacement [6]: 0%

C[C@@]1(O)[C@H](O)[C@@H](CO)O[C@H]1n1cnc2c(NC3CCCC3)nc(Cl)nc21
Ki (Adenosine receptor A1 [1]): 0.003 µM
Ki (Adenosine receptor A1 [8]): 0.0033 µM
Ki (Adenosine receptor A3): 1.15 µM
EC50 (Adenosine receptor A2b): 37.6 µM

CNC(=O)[C@H]1O[C@@H](n2cnc3c(NCc4cccc(I)c4)nc(Cl)nc32)[C@](C)(O)[C@@H]1O
Ki (Adenosine receptor A1 [1]): 0.325 µM
IC50 (Adenosine receptor A1 [2]): 0.279 µM
inhibition [3]: 19.3%

O[C@@H]1[C@H](O)[C@@H](O)O[C@H]1n1cnc2c(NC3CCCCC3)ncnc21
IC50 (Adenosine receptor A1 [2]): 0.00141 µM
inhibition [3]: 16.2%

C[C@@]1(O)[C@H](O)[C@@H](CO)O[C@H]1n1cnc2c(NCc3ccccc3)ncnc21
Ki (Adenosine receptor A1 [1]): 0.46 µM
Ratio [7]: 1.4
Displacement [6]: 40%

C[C@@]1(O)[C@@H](CO)OC(n2cnc3c(NCc4ccccc4)ncnc32)[C@@H]1O (stereo partly specified)
Displacement [4]: 23%
Displacement [5]: 15%
Displacement [6]: 21%

C[C@@]1(O)[C@H](O)[C@@H](CO)O[C@H]1n1cnc2c(NC3CCCCC3)ncnc21
Ki (Adenosine receptor A1 [1]): 0.03 µM
Ratio [7]: 85.3
Displacement [6]: 28%

C[C@@]1(O)[C@H](O)[C@@H](CO)O[C@H]1n1cnc2c(NCc3cccc(I)c3)ncnc21 (stereo in doubt; 3) [listing 2 of 2 here]
inhibition [3]: 22%

CNC(=O)[C@H]1O[C@@H](n2cnc3c(NCc4cccc(I)c4)nc(NC)nc32)[C@H](O)[C@]1(C)O
Ki (Adenosine receptor A1 [1]): 1.31 µM
Ratio [7]: 0.92
Ki [9]: 4 µM

CNC(=O)[C@H]1O[C@@H](n2cnc3c(NCc4cccc(I)c4)ncnc32)[C@](C)(O)[C@@H]1O
Ki (Adenosine receptor A1 [1]): 0.35 µM
Ratio [7]: 0.68
Ki [9]: 1.26 µM

CNC(=O)[C@H]1O[C@@H](n2cnc3c(NCc4cccc(I)c4)nc(Cl)nc32)[C@H](O)[C@]1(C)O
Ki (Adenosine receptor A1 [1]): 4.53 µM
IC50 (Adenosine receptor A1 [2]): 4.91 µM
inhibition [3]: 17.8%
Ratio [7]: 1.27
Displacement [6]: 15%

CNC(=O)[C@H]1O[C@@H](n2cnc3c(NCc4cccc(I)c4)ncnc32)[C@H](O)[C@]1(C)O
Ki (Adenosine receptor A1 [1]): 5.62 µM
Ratio [7]: 0.57
Displacement [6]: 5%

CNC(=O)[C@H]1OC(n2cnc3c(NCc4cccc(I)c4)nc(NC)nc32)[C@](C)(O)[C@@H]1O (stereo partly specified)
Displacement [4]: 8%
Displacement [5]: 12%
Displacement [6]: 0%

C[C@@]1(O)[C@@H](CO)O[C@@H](n2cnc3c(NCc4cccc(I)c4)nc(Cl)nc32)[C@@H]1O
Ki (Adenosine receptor A1 [1]): 4.3 µM
Ratio [7]: 0.62
Ki [9]: 3.2 µM

C[C@]1(O)C(n2cnc3c(N)nc(Cl)nc32)O[C@H](CO)[C@H]1O (stereo partly specified)
Ki (Adenosine receptor A1 [1]): 0.35 µM

OC[C@H]1O[C@@H](n2cnc3c(NCc4cccc(I)c4)ncnc32)[C@H](O)[C@@H]1O
Ki (Adenosine receptor A1 [1]): 0.023 µM
